Activity calls are given as the source filed them. The rule behind the calls is not given here.
Tests used:
MDA-MB-231 [1] = experiment: Antimigratory activity against human MDA-MB-231 cells at >0.03 uM after 20 hrs by wound healing assay; format: functional, cell-based
How it was run: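 MDA-MB-231 monolayers grown to confluence, scratched with a sterile pipet tip, rinsed with saline, then kept in DMEM containing vehicle or compound; wound images taken after 20 h and analysed.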

[2] = Cytotoxicity against human MDA-MB-436 cells assessed as cell viability after 72 hrs by MTT assay; format: functional, cell-based; conditions: MDA-MB-436, 72 h
[3] = biological target: Serine/threonine-protein kinase TBK1 (Homo sapiens, UniProt Q9UHD2); experiment: Inhibition of human TBK1
Serine/threonine-protein kinase TBK1, sequence (Q9UHD2 whole entry): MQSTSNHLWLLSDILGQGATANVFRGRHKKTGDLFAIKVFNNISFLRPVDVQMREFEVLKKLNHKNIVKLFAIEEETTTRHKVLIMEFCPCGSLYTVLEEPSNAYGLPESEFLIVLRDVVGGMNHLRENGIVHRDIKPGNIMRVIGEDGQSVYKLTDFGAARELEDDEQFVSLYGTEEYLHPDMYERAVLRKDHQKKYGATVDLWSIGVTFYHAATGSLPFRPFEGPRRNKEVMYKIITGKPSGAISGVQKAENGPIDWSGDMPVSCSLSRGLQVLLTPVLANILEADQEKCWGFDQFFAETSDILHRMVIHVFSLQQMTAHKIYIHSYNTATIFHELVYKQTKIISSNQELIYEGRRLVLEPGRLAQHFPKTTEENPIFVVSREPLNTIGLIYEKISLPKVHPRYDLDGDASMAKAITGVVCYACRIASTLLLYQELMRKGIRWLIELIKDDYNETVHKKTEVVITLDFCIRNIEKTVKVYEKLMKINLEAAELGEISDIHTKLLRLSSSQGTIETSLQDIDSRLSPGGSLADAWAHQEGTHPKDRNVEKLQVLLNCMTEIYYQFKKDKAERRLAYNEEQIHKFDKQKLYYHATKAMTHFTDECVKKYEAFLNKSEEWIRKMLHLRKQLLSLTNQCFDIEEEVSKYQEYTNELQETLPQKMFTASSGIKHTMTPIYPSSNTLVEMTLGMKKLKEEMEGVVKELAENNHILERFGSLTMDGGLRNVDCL
How it was run: (§1)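 Recombinant human protein kinases screened through the Eurofins KinaseProfiler service. IC50 values are means of two independent experiments.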

Mus musculus [4] = experiment: Toxicity in SCID mouse xenografted with human MDA-MB-231 cells at 7.5 to 15 mg/kg/day, po qd administered for 18 days measured everyday during compound dosing; format: organism-based; set-up: route oral; conditions: in vivo, 432 h
How it was run: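 SCID mice (5–6 weeks) implanted subcutaneously with 100 μL of MDA-MB-231 suspension at 5 ×10^7 per mL. At 150–200 mm3 tumours, mice were randomised (6 per group) and dosed orally once daily for 18 days in water with 25% PEG400 plus 5% DMSO. Side effects were monitored daily.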

MDA-MB-231 [5] = experiment: Induction of apoptosis in human MDA-MB-231 cells assessed as viable cells at 0.1 uM after 48 hrs by annexin V-FITC/propidium iodide staining-based flow cytometric analysis (reference value: 94.4%); format: functional; conditions: MDA-MB-231, 48 h, read-out: Activity
MDA-MB-231 [6] = experiment: Induction of apoptosis in human MDA-MB-231 cells assessed as early apoptotic cells at 0.3 uM after 24 hrs by annexin V-FITC/propidium iodide staining-based flow cytometric analysis (reference value: 1.58%); format: functional
[7] = biological target: Protein kinase C alpha type (Homo sapiens, UniProt P17252); experiment: Inhibition of human PKCalpha; how it was run: as §1
Mus musculus [8] = experiment: In vivo inhibition of Src phosphorylation in tumor of SCID mouse xenografted with human MDA-MB-231 cells at 30 mg/kg/day, po administered for 18 days measured post last dose by immunohistochemical analysis relative to vehicle-treated control; format: functional, organism-based
How it was run: (§2)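 SCID mice carrying subcutaneous MDA-MB-231 xenografts received oral dosing once daily for 18 days (vehicle 25% PEG400 plus 5% DMSO in sterile water); at the end, tumors formalin-fixed and paraffin-embedded, 4–8 μm sections immunostained (Ki67, phospho-proteins) or TUNEL/AP-Red labelled, and compared with control.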

[9] = biological target: Serine/threonine-protein kinase pim-1 (Homo sapiens, UniProt P11309); experiment: Inhibition of human Pim1; how it was run: as §1
Serine/threonine-protein kinase pim-1, sequence (P11309 whole entry): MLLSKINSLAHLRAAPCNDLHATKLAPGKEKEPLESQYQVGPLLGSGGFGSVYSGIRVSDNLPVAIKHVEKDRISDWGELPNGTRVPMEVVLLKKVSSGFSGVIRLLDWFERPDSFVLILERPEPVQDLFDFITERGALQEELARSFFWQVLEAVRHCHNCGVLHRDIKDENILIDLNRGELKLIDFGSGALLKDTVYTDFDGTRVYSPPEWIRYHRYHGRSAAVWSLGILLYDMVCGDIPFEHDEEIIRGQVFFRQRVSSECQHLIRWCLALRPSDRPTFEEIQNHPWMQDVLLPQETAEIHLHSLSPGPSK

[10] = biological target: Mitogen-activated protein kinase 8 (Homo sapiens, UniProt P45983); experiment: Inhibition of human JNK1alpha1; how it was run: as §1
Mitogen-activated protein kinase 8, sequence (P45983 whole entry, looked up): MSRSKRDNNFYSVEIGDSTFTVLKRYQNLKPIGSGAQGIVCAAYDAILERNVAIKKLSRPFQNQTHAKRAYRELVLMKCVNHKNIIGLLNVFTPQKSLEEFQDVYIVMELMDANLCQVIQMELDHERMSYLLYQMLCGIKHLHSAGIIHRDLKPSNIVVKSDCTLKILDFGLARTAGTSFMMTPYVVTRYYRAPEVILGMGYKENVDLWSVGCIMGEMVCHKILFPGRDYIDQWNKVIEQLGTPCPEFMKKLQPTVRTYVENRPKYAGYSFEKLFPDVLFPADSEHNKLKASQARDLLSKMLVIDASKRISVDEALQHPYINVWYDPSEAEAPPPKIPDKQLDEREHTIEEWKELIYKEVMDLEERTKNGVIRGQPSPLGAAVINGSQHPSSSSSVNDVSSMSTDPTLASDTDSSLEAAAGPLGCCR

MDA-MB-231 [11] = experiment: Induction of apoptosis in human MDA-MB-231 cells assessed as early apoptotic cells at 0.03 uM after 24 hrs by annexin V-FITC/propidium iodide staining-based flow cytometric analysis (reference value: 1.58%); format: functional
MDA-MB-231 [12] = experiment: Effect on AKT phosphorylation in human MDA-MB-231 cells at 0.001 to 1 uM after 20 hrs by Western blot analysis; format: cell-based
How it was run: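 MDA-MB-231 cells exposed to a concentration series for 20 h at 37 °C, lysed in RIPA with protease inhibitor cocktail, cleared by centrifugation, protein quantified by Bradford, resolved by SDS-PAGE, transferred to PVDF and immunoblotted.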

Aurora kinase A = Aurora kinase A (Homo sapiens, UniProt O14965); experiment: Inhibition of human Aurora-A; how it was run: as §1
Aurora kinase A, sequence (O14965 whole entry): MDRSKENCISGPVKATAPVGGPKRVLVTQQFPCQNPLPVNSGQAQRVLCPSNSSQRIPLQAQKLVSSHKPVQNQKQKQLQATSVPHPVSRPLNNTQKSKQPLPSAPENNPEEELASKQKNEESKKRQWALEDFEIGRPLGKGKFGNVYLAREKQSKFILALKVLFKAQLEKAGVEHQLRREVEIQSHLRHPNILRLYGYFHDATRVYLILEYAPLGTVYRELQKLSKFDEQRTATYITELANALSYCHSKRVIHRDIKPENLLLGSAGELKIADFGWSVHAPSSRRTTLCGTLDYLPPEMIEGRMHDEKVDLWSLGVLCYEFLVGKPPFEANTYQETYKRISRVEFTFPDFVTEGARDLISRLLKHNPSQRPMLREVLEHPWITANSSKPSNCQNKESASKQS

BT-474 = experiment: Cytotoxicity against human BT474 cells assessed as cell viability after 72 hrs by MTT assay; format: functional, cell-based; conditions: BT-474, 72 h
[13] = biological target: T1, Proto-oncogene tyrosine-protein kinase Src (Homo sapiens, UniProt P12931)
T1 sequence (P12931 2-536 limits assumed): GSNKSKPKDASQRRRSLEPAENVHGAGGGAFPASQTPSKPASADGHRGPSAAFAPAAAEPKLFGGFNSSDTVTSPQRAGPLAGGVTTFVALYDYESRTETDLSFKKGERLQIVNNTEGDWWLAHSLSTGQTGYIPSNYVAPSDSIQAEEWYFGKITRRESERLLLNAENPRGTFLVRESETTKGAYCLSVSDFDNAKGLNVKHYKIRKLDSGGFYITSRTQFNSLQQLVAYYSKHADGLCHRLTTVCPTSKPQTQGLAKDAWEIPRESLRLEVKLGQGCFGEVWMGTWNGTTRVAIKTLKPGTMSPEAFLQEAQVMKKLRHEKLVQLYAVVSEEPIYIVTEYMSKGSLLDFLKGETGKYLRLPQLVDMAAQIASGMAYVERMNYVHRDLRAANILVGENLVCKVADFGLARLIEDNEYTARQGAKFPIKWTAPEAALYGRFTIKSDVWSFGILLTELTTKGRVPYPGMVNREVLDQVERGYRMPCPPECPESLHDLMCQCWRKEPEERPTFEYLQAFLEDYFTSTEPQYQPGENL

Mus musculus [14] = experiment: In vivo inhibition of MEK phosphorylation in tumor of SCID mouse xenografted with human MDA-MB-231 cells at 30 mg/kg/day, po administered for 18 days measured post last dose by immunohistochemical analysis relative to vehicle-treated control; format: functional, organism-based; how it was run: as §2
MDA-MB-435 = experiment: Cytotoxicity against human MDA-MB-435 cells assessed as cell viability after 72 hrs by MTT assay; format: functional, cell-based; conditions: MDA-MB-435, 72 h
Focal adhesion kinase 1 = Focal adhesion kinase 1 (Homo sapiens, UniProt Q05397); experiment: Inhibition of human FAK; how it was run: as §1
Focal adhesion kinase 1, sequence (Q05397 whole entry): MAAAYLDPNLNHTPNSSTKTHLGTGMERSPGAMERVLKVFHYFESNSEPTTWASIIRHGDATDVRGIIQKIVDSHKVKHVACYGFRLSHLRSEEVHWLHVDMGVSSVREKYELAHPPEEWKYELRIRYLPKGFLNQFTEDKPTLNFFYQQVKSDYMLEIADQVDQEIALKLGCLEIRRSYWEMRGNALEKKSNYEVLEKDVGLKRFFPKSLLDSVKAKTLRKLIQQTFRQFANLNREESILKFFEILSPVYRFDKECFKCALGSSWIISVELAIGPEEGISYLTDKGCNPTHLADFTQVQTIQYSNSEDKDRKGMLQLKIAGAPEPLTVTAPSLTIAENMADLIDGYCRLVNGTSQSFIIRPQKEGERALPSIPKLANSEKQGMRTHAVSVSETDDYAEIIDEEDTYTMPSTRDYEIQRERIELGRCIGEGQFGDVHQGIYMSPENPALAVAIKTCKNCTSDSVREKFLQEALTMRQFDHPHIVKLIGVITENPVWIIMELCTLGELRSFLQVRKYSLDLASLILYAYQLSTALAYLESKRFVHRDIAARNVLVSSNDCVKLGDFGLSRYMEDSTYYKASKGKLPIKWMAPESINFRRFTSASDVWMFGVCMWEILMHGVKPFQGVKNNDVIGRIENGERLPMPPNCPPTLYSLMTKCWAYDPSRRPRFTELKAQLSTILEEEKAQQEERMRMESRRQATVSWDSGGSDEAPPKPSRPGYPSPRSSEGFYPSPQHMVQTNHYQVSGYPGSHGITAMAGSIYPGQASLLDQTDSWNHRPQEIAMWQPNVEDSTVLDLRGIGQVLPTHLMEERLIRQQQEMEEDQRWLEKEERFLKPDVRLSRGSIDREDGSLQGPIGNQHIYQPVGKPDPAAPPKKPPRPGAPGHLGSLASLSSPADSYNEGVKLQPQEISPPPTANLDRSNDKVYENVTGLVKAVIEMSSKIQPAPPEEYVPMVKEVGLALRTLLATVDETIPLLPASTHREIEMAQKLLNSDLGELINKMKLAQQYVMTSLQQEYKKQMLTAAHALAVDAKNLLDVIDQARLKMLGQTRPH

MCF7 = experiment: Cytotoxicity against human MCF7 cells assessed as cell viability after 72 hrs by MTT assay; format: functional, cell-based; conditions: MCF7, 72 h
[15] = biological target: Serine/threonine-protein kinase mTOR (Homo sapiens, UniProt P42345); experiment: Inhibition of human mTOR; how it was run: as §1
MDA-MB-231 [16] = experiment: Induction of apoptosis in human MDA-MB-231 cells assessed as late apoptotic cells at 0.3 uM after 48 hrs by annexin V-FITC/propidium iodide staining-based flow cytometric analysis (reference value: 4.25%); format: functional
MDA-MB-231 [17] = experiment: Induction of apoptosis in human MDA-MB-231 cells assessed as early apoptotic cells at 0.1 uM after 48 hrs by annexin V-FITC/propidium iodide staining-based flow cytometric analysis (reference value: […]); format: functional
MDA-MB-231 [18] = experiment: Induction of apoptosis in human MDA-MB-231 cells assessed as viable cells at 0.1 uM after 24 hrs by annexin V-FITC/propidium iodide staining-based flow cytometric analysis (reference value: 95.5%); format: functional; conditions: MDA-MB-231, 24 h, read-out: Activity
MDA-MB-231 [19] = experiment: Antitumor activity against human MDA-MB-231 cells xenografted in mouse assessed as tumor growth inhibition at 40 mg/kg/day, po; format: functional, organism-based
How it was run: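 Oral daily dosing at 40 mg kg−1 d−1 began once MDA-MB-231 xenografts reached about 200 mm3; three mice per group; tumor volume tracked.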

[20] = Cmax in Sprague-Dawley rat at 10 mg/kg, po by LC/MS analysis; format: ADME, organism-based; set-up: dose 10 mg/kg, route oral; conditions: in vivo
How it was run: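 Single oral gavage dose in male Sprague-Dawley rats fasted overnight; serial blood drawn via surgically placed jugular vein catheters at set times, plasma separated at once and measured by HPLC-MS/MS; noncompartmental parameters fitted; n=5.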

[21] = biological target: T1, Proto-oncogene tyrosine-protein kinase Src; remark: listed apart in the source
[22] = biological target: NUAK family SNF1-like kinase 1 (Homo sapiens, UniProt O60285); experiment: Inhibition of human Ark5; how it was run: as §1
NUAK family SNF1-like kinase 1, sequence (O60285 whole entry): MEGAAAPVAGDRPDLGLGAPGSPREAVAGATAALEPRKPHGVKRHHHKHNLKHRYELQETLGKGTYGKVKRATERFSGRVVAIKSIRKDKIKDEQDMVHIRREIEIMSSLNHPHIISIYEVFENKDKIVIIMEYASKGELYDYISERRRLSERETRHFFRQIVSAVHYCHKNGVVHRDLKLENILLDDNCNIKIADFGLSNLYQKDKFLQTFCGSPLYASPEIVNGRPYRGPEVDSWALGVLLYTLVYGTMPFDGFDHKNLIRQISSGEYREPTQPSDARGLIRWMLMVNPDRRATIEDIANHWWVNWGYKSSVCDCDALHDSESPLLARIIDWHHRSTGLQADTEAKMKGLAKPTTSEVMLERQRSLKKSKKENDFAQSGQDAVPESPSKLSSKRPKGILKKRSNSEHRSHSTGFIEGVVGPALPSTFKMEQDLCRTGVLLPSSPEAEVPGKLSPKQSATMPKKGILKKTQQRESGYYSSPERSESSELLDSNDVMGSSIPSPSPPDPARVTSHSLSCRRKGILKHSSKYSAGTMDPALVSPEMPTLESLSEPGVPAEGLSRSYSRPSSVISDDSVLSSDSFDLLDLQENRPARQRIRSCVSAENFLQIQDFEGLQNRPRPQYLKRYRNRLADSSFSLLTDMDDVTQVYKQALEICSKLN

MDA-MB-231 [23] = experiment: Antiinvasive activity against human MDA-MB-231 cells at 0.1 uM after 24 hrs by transwell assay; format: functional, cell-based
[24] = biological target: Dual specificity mitogen-activated protein kinase kinase 1 (Homo sapiens, UniProt Q02750); experiment: Inhibition of human MEK1; how it was run: as §1
Dual specificity mitogen-activated protein kinase kinase 1, sequence (Q02750 whole entry): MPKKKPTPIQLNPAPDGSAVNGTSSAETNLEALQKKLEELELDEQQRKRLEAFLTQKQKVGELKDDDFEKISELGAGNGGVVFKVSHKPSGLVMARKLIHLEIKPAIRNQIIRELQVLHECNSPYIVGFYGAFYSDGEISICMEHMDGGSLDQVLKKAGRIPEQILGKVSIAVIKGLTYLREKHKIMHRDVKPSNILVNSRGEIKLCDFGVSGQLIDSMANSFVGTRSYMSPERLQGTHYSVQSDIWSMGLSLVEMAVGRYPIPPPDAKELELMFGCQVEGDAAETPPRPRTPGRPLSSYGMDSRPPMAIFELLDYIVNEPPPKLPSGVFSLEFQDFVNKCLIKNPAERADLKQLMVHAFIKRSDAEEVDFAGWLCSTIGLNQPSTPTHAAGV

[25] = biological target: Glycogen synthase kinase-3 beta (Homo sapiens, UniProt P49841); experiment: Inhibition of human GSK3beta; how it was run: as §1
Glycogen synthase kinase-3 beta, sequence (P49841 whole entry): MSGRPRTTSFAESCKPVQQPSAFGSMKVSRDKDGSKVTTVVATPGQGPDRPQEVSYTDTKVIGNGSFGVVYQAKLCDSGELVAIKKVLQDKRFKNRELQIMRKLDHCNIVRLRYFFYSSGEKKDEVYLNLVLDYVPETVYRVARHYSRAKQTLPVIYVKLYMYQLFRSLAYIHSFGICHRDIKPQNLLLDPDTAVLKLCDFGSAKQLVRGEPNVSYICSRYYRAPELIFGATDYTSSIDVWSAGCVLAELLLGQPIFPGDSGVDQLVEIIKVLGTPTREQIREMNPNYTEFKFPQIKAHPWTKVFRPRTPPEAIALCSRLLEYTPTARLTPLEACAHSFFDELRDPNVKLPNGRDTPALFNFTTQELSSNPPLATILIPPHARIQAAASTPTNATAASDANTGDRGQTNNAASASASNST

[26] = Cytotoxicity against human HBL1 cells assessed as cell viability after 72 hrs by MTT assay; format: functional, cell-based; conditions: HBL1, 72 h
[27] = biological target: RAC-beta serine/threonine-protein kinase (Homo sapiens, UniProt P31751); experiment: Inhibition of human PKBbeta; how it was run: as §1
MDA-MB-231 [28] = experiment: Induction of apoptosis in human MDA-MB-231 cells assessed as viable cells at 0.03 uM after 24 hrs by annexin V-FITC/propidium iodide staining-based flow cytometric analysis (reference value: 95.5%); format: functional; conditions: MDA-MB-231, 24 h, read-out: Activity

For `CCn1nc(C#Cc2cc(C(=O)Nc3ccc(CN4CCN(C)CC4)c(C(F)(F)F)c3)ccc2C)c2c(N)ncnc21`, the Activity (MDA-MB-231 [1]) was “Active”, the IC50 [2] was 0.316 µM and the IC50 [3] was greater than 10 µM. For the same molecule, the Activity (Mus musculus [4]) was “Non-toxic”, the viability at 0.1 µM (MDA-MB-231 [5]) was 69.2% and the Activity (MDA-MB-231 [6]) was 6.51%. The IC50 [7] was greater than 10 µM, the inhibition (Mus musculus [8]) was “Active” and the IC50 [9] was greater than 10 µM. For the same molecule, the IC50 [10] was greater than 10 µM, the Activity (MDA-MB-231 [11]) was 2.29% and the Activity (MDA-MB-231 [12]) was “inactive”. The IC50 (Aurora kinase A) was greater than 10 µM, the IC50 (BT-474) was greater than 10 µM and the IC50 [13] was 0.03 µM. For the same molecule, the inhibition (Mus musculus [14]) was “Active”, the IC50 (MDA-MB-435) was 0.005 µM and the IC50 (Focal adhesion kinase 1) was greater than 10 µM. The IC50 (MCF7) was 7.25 µM, the IC50 [15] was greater than 10 µM and the Activity (MDA-MB-231 [16]) was 10.3%. The Activity (MDA-MB-231 [17]) was 13.9%, the viability at 0.1 µM (MDA-MB-231 [18]) was 79.1% and the TGI (MDA-MB-231 [19]) was “Active”. It also gave a Cmax [20] of 215 ng/mL, an IC50 [21] of 0.0009 µM and an IC50 [22] greater than 10 µM. The Activity (MDA-MB-231 [23]) was “Active”, the IC50 [24] was greater than 10 µM and the IC50 [25] was greater than 10 µM. For the same molecule, the IC50 [26] was 10 µM, the IC50 [27] was greater than 10 µM and the viability at 0.03 µM (MDA-MB-231 [28]) was 92.9%.
